Measurements as given in ChEMBL document CHEMBL4406803, “A- and D-Ring Structural Modifications of an Androsterone Derivative Inhibiting 17β-Hydroxysteroid Dehydrogenase Type 3: Chemical Synthesis and Structure-Activity Relationships” (J Med Chem, 2019).
Active and inactive are the calls of the source. No cut-off for these calls is given here.

Tests used:
PC-3 [1] = assay: Antiproliferative activity against AR-deficient human PC3 cells assessed as reduction in cell proliferation at 0.5 uM measured after 3 days by MTS assay relative to control; type: functional; design: scale not given: the % may be the effect or the level left
Method in brief: (§1)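 Androgen-independent PC-3 cells were plated at 3,000 per well in triplicate in RPMI-1640 with 10% FBS. Compounds were added at 0.1, 0.5 and 1.0 µM from DMSO stock, with 0.05% DMSO in controls, and incubated 3 days. Growth was read by MTS (4 h, 490 nm) and expressed as % of non-treated control (100%).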

LAPC4 [2] = assay: Antiproliferative activity against human LAPC4 cells expressing androgen receptor assessed as inhibition of cell proliferation at 1 uM supplemented with fresh medium containing compounds every 3 days for 7 days by MTS assay relative to control; type: functional
Method in brief: (§2)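 Androgen-dependent LAPC-4 cells were seeded at 5,000 per well in IMDM with 5% dextran-coated charcoal-treated FBS and pre-incubated 24 h at 37 °C, 5% CO2. Compounds were added from DMSO stock at 0.1, 0.5 and 1.0 µM, with 0.05% DMSO in controls. Incubation lasted 7 days, with a medium change at day 3. Growth was read by MTS (4 h, 490 nm) as % of untreated control (100%), in triplicate.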

PC-3 [3] = assay: Antiproliferative activity against AR-deficient human PC3 cells assessed as reduction in cell proliferation at 1 uM measured after 3 days by MTS assay relative to control; type: functional; design: scale not given: the % may be the effect or the level left; method in brief: as §1
[4] = target: T1, 17-beta-hydroxysteroid dehydrogenase type 3 (Homo sapiens) (UniProt P37058); assay: Inhibition of 17beta-HSD3 (unknown origin) expressed in human LNCAP cells assessed as reduction in [14C]-testosterone formation from [14C]-4-androstene-3,17-dione at 1 uM measured after 1 hr relative to control; type: cell-based
T1 sequence (whole entry): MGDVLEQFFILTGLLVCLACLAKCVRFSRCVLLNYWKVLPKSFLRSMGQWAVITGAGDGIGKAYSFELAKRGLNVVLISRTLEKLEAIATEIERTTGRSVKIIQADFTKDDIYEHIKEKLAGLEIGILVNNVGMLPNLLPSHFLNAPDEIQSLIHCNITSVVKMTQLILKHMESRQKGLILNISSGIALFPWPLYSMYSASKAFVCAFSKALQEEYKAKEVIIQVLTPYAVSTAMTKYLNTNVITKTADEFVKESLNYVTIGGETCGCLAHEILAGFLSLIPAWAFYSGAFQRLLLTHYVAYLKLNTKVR
Method in brief: (§3)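 LNCaP cells stably transfected with 17β-HSD3 were plated at 10,000 per well in hygromycin-free medium and grown 2 days. They were then given 15 nM [14C]-4-androstenedione plus inhibitor at 0.1, 0.5 or 1.0 µM (0.05% DMSO final) for 1 h. Steroids were ether-extracted, separated by TLC and quantified by radioimaging. Results are % inhibition of conversion to T.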

PC-3 [5] = assay: Antiproliferative activity against AR-deficient human PC3 cells assessed as reduction in cell proliferation at 0.1 uM measured after 3 days by MTS assay relative to control; type: functional; design: scale not given: the % may be the effect or the level left; method in brief: as §1
[6] = target: T1, 17-beta-hydroxysteroid dehydrogenase type 3 (Homo sapiens); assay: Inhibition of 17beta-HSD3 (unknown origin) expressed in human LNCAP cells assessed as reduction in [14C]-testosterone formation from [14C]-4-androstene-3,17-dione at 0.1 uM measured after 1 hr relative to control; type: cell-based; method in brief: as §3
LAPC4 [7] = assay: Antiproliferative activity against human LAPC4 cells expressing androgen receptor assessed as inhibition of cell proliferation at 0.5 uM supplemented with fresh medium containing compounds every 3 days for 7 days by MTS assay relative to control; type: functional; method in brief: as §2
T47D [8] = assay: Antiproliferative activity against human T47D cells assessed as reduction in cell proliferation at 1 to 5 uM; type: functional, cell-based
[9] = target: T2, 17-beta-hydroxysteroid dehydrogenase type 3 (Rattus norvegicus, UniProt O54939); assay: Inhibition of 17beta-HSD3 in Sprague-Dawley rat testes microsomal fraction assessed as reduction in [14C]-testosterone formation from [14C]-4-androstene-3,17-dione measured after 2 hrs; design: species or system Testis
T2 sequence (O54939 whole entry): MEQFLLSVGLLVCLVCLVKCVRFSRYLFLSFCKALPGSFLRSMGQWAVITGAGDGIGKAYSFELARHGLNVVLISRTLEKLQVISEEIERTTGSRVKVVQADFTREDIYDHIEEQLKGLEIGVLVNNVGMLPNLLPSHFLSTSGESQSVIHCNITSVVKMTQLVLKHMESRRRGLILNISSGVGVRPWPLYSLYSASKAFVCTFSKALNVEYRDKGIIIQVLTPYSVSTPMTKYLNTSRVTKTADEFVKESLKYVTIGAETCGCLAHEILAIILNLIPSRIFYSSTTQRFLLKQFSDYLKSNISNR
Method in brief: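 The enzyme source was a microsomal fraction from Sprague-Dawley rat testes, prepared by homogenization in phosphate/sucrose/EDTA buffer (pH 7.5) and centrifugation at 100,000 g. The assay ran 2 h at 37 °C in 50 mM sodium phosphate (pH 7.4, 20% glycerol, 1 mM EDTA) with NADPH cofactor and [14C]-4-androstenedione. [14C]-T formation was measured at six inhibitor concentrations in triplicate, and IC50 was fitted from the curves.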

[10] = Plasma concentration in mouse at 25 mg/kg, sc administered as single dose measured after 3 hrs by LC-MS/MS analysis; type: ADME, organism-based
Method in brief: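 Female mice were fasted 8 h, then given a single 25 mg/kg subcutaneous dose in 0.1 mL of 0.4% aqueous methylcellulose with 8% DMSO. At 3 h, blood was taken by cardiac puncture into K-EDTA tubes (3 mice per group). Plasma was extracted and analysed by LC-MS/MS against a plasma calibration curve.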

T47D [11] = assay: Estrogenic activity in human T47D cells assessed as stimulation of cell proliferation at 1 to 5 uM; type: ADME, cell-based
[12] = target: T1, 17-beta-hydroxysteroid dehydrogenase type 3 (Homo sapiens); assay: Inhibition of 17beta-HSD3 (unknown origin) expressed in human LNCAP cells assessed as reduction in [14C]-testosterone formation from [14C]-4-androstene-3,17-dione at 0.5 uM measured after 1 hr relative to control; type: cell-based; method in brief: as §3
[13] = target: T3, 17-beta-hydroxysteroid dehydrogenase type 3 (Homo sapiens, UniProt P37058); assay: Inhibition of 17beta-HSD3 (unknown origin) expressed in human LNCAP cells assessed as reduction in [14C]-testosterone formation from [14C]-4-androstene-3,17-dione measured after 1 hr; type: cell-based
T3 sequence (P37058 whole entry): T1 sequence (whole entry)
Method in brief: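 Transfected LNCaP[17β-HSD3] cells were incubated 1 h with 15 nM [14C]-4-androstenedione and inhibitor at seven concentrations (0.001–5.0 µM; 0.05% DMSO). [14C]-T formation was measured by TLC and radioimaging. IC50 was obtained by curve fitting, averaging two independent experiments in triplicate.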

LAPC4 [14] = assay: Antiproliferative activity against human LAPC4 cells expressing androgen receptor assessed as inhibition of cell proliferation at 0.1 uM supplemented with fresh medium containing compounds every 3 days for 7 days by MTS assay relative to control; type: functional; method in brief: as §2
LAPC4 [15] = assay: Antiproliferative activity against human LAPC4 cells expressing androgen receptor assessed as inhibition of cell proliferation supplemented with fresh medium containing compounds every 3 days for 7 days by MTS assay; type: functional, cell-based; method in brief: as §2
[16] = Stability of the compound in human liver S9 fraction at 10 uM measured after 1 hr by NADPH by HPLC-MS analysis; type: ADME, subcellular; conditions: s9, 1 h
Method in brief: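 Substrate (10 µM) was incubated 1 h at 37 °C with 40 µg human liver S9 fraction in 50 mM Tris with 10 mM MgCl2, with or without 10 mM NADPH. The reaction was stopped with MeOH. Remaining parent was measured by HPLC-MS (UV 190 nm) as the AUC ratio with/without NADPH ×100. Values are the mean ± SD of four independent experiments.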

LAPC4 [17] = assay: Androgenic activity in human LAPC4 cells expressing androgen receptor assessed as effect on cell proliferation at 0.1 uM supplemented with fresh medium containing compounds every 3 days for 7 days by MTS assay (reference value: 100%); type: ADME, cell-based; conditions: lapc4, 168 h; method in brief: as §2
LAPC4 [18] = assay: Androgenic activity in human LAPC4 cells expressing androgen receptor assessed as effect on cell proliferation at 0.5 uM supplemented with fresh medium containing compounds every 3 days for 7 days by MTS assay (reference value: 100%); type: ADME, cell-based; conditions: lapc4, 168 h; method in brief: as §2
LAPC4 [19] = assay: Androgenic activity in human LAPC4 cells expressing androgen receptor assessed as effect on cell proliferation at 1 uM supplemented with fresh medium containing compounds every 3 days for 7 days by MTS assay (reference value: 100%); type: ADME, cell-based; conditions: lapc4, 168 h; method in brief: as §2

Compound	Activity (PC-3 [1]) [%]	inhibition (INH) (LAPC4 [2]) [%]	Activity (PC-3 [3]) [%]	inhibition [4] [%]	Activity (PC-3 [5]) [%]	inhibition [6] [%]	inhibition (INH) (LAPC4 [7]) [%]	Activity (T47D [8])	IC50 [9] [nM]	concentration at 3 h [10] [ng/mL]	Activity (T47D [11])	inhibition [12] [%]	IC50 [13] [nM]	inhibition (INH) (LAPC4 [14]) [%]	inhibition (LAPC4 [15])	Stability [16]	Activity (LAPC4 [17]) [%]	Activity (LAPC4 [18]) [%]	Activity (LAPC4 [19]) [%]
CC1CN(S(=O)(=O)c2ccccc2C(F)(F)F)C(C)CN1Cc1cc2c(cc1O)CC[C@@H]1[C@@H]2CC[C@]2(C)C(=O)CC[C@@H]12 (some centres not stated)	5	6	7	84	4	50	7	inactive	120	89.3	Non-Toxic	76	170	0	–	–	–	–	–
CC1CN(S(=O)(=O)c2ccccc2C(F)(F)F)C(C)CN1CC(O)c1ccc2c(c1)CC[C@@H]1[C@@H]2CC[C@]2(C)C(=O)CC[C@@H]12 (single isomer, unassigned; diastereomer B) [listing 1 of 2 here]	–	–	–	100	–	84	–	–	–	–	–	98	–	–	Dose-dependent effect	–	–	–	–
CC1CN(S(=O)(=O)c2ccccc2C(F)(F)F)C(C)CN1C(=O)c1ccc2c(c1)CC[C@@H]1[C@@H]2CC[C@]2(C)C(=O)CC[C@@H]12 (some centres not stated)	0	63	6	90	7	45	54	–	110	108	–	78	100	40	Dose-dependent effect	Stable	–	–	–
CC1CN(S(=O)(=O)c2ccccc2C(F)(F)F)C(C)CN1C[C@@]1(O)CC[C@H]2[C@@H](CC[C@@H]3[C@@H]2CC[C@]2(C)C(=O)CC[C@@H]32)C1 (some centres not stated)	–	–	–	94	–	20	–	–	–	–	–	82	220	–	–	Unstable	92.8	66.3	63.1
CC1CN(S(=O)(=O)c2ccccc2C(F)(F)F)C(C)CN1CCc1ccc2c(c1)CC[C@@H]1[C@@H]2CC[C@]2(C)C(=O)CC[C@@H]12 (some centres not stated)	5	79	1	70	1	38	80	inactive	100	51.6	Non-Toxic	60	130	48	Dose-dependent effect	–	–	–	–
CC1CN(S(=O)(=O)c2ccccc2C(F)(F)F)C(C)CN1CC(O)c1ccc2c(c1)CC[C@@H]1[C@@H]2CC[C@]2(C)C(=O)CC[C@@H]12 (single isomer, unassigned; diastereomer B) [listing 2 of 2 here]	6	44	5	–	8	–	32	–	60	48.7	–	–	20	-3	–	–	–	–	–
CC1CN(S(=O)(=O)c2ccccc2C(F)(F)F)C(C)CN1C[C@@]1(O)CC[C@@]2(C)[C@@H](CC[C@@H]3[C@@H]2CC[C@]2(C)/C(=N/O)CC[C@@H]32)C1 (some centres not stated)	6	56	4	90	10	40	41	–	–	94.7	–	80	220	-8	Dose-dependent effect	Stable	–	–	–
CC1CN(S(=O)(=O)c2ccccc2C(F)(F)F)C(C)CN1C[C@@]1(O)CC[C@@]2(C)[C@@H](CC[C@@H]3[C@@H]2CC[C@]2(C)C(=O)[C@H](F)C[C@@H]32)C1 (some centres not stated)	–	–	–	90	–	22	–	–	–	–	–	75	200	–	–	Stable	147.7	134.2	126.6
CC(=O)[C@H]1CC[C@H]2[C@@H]3CC[C@H]4C[C@@](O)(CN5CC(C)N(S(=O)(=O)c6ccccc6C(F)(F)F)CC5C)CC[C@]4(C)[C@H]3CC[C@]12C (some centres not stated)	–	–	–	42	–	10	–	–	–	–	–	30	2600	–	–	Stable	45.9	26.4	27.1
CC1CN(S(=O)(=O)c2ccccc2C(F)(F)F)C(C)CN1C[C@@]1(O)CC[C@@]2(C)[C@@H](CC[C@@H]3[C@@H]2CC[C@]2(C)C(=O)CC[C@@H]32)C1 (some centres not stated)	6	67	11	100	9	60	52	–	80	27.7	–	96	90	4	Dose-dependent effect	Unstable	–	–	–
